ChEMBL document CHEMBL4406880, “Design, synthesis, and bioactivity of dihydropyrimidine derivatives as kinesin spindle protein inhibitors” (Bioorg Med Chem, 2019)

Tests used:
Type in all cases: functional
A549 = test: Growth inhibition of human A549/ATCC cells assessed as growth percentage at 10 uM incubated for 48 hrs by sulforhodamine B assay relative to control; conditions: A549, 48 h, read-out: Activity
Procedure, shortened: (§1)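 NCI-60 one-dose screen: cells in RPMI 1640 with 5% FBS and 2 mM L-glutamine, plated at 5,000–40,000 cells/well and preincubated 24 h at 37 °C, 5% CO2. Compound is added from a DMSO stock to a final 10 µM and incubated 48 h. Cells are TCA-fixed and stained with sulforhodamine B, read at 515 nm. Output is % growth versus untreated control, with a time-zero plate.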

EKVX = test: Growth inhibition of human EKVX cells assessed as growth percentage at 10 uM incubated for 48 hrs by sulforhodamine B assay relative to control; conditions: read-out: Activity; procedure, shortened: as §1
K562 = test: Growth inhibition of human K562 cells assessed as growth percentage at 10 uM incubated for 48 hrs by sulforhodamine B assay relative to control; conditions: K562, 48 h, read-out: Activity
Procedure, shortened: (§2)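 NCI-60 one-dose screen. Cells in RPMI 1640 with 5% FBS and 2 mM L-glutamine, seeded at 5,000–40,000 cells/well according to doubling time, and preincubated overnight at 37 °C, 5% CO2. A time-zero plate was TCA-fixed at drug addition. Compound from DMSO stock, final 10 µM, 48 h; DMSO vehicle controls. Fixation with TCA, 10% final (16% for suspension cells). SRB stain, Tris solubilization, A515. Result given as % growth versus untreated cells.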

HOP-92 = test: Growth inhibition of human HOP92 cells assessed as growth percentage at 10 uM incubated for 48 hrs by sulforhodamine B assay relative to control; conditions: HOP-92, 48 h, read-out: Activity; procedure, shortened: as §2
NCI-H226 = test: Growth inhibition of human NCI-H226 cells assessed as growth percentage at 10 uM incubated for 48 hrs by sulforhodamine B assay relative to control; conditions: NCI-H226, 48 h, read-out: Activity; procedure, shortened: as §2
NCI-H23 = test: Growth inhibition of human NCI-H23 cells assessed as growth percentage at 10 uM incubated for 48 hrs by sulforhodamine B assay relative to control; conditions: NCI-H23, 48 h, read-out: Activity; procedure, shortened: as §2
HCC 2998 = test: Growth inhibition of human HCC2998 cells assessed as growth percentage at 10 uM incubated for 48 hrs by sulforhodamine B assay relative to control; conditions: HCC 2998, 48 h, read-out: Activity; procedure, shortened: as §1
HCT-15 = test: Growth inhibition of human HCT15 cells assessed as growth percentage at 10 uM incubated for 48 hrs by sulforhodamine B assay relative to control; conditions: HCT-15, 48 h, read-out: Activity; procedure, shortened: as §1
KM12 = test: Growth inhibition of human KM12 cells assessed as growth percentage at 10 uM incubated for 48 hrs by sulforhodamine B assay relative to control; conditions: KM12, 48 h, read-out: Activity; procedure, shortened: as §2
SF-268 = test: Growth inhibition of human SF268 cells assessed as growth percentage at 10 uM incubated for 48 hrs by sulforhodamine B assay relative to control; conditions: SF-268, 48 h, read-out: Activity
Procedure, shortened: (§3)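 NCI-60 single-dose screen. Cells were grown in RPMI 1640 with 5% FBS and 2 mM L-glutamine and plated at 5,000–40,000 cells/well. After an overnight preincubation at 37 °C in 5% CO2, compound was added at a final 10 µM from a DMSO stock, with DMSO/PBS controls. After 48 h, cells were TCA-fixed and stained with 0.4% SRB, and absorbance was read at 515 nm. Growth is given as a percentage of untreated control.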

SF-539 = test: Growth inhibition of human SF539 cells assessed as growth percentage at 10 uM incubated for 48 hrs by sulforhodamine B assay relative to control; conditions: SF-539, 48 h, read-out: Activity; procedure, shortened: as §3
SNB-75 = test: Growth inhibition of human SNB75 cells assessed as growth percentage at 10 uM incubated for 48 hrs by sulforhodamine B assay relative to control; conditions: SNB-75, 48 h, read-out: Activity; procedure, shortened: as §3
Malme-3M = test: Growth inhibition of human MALME-3M cells assessed as growth percentage at 10 uM incubated for 48 hrs by sulforhodamine B assay relative to control; conditions: read-out: Activity; procedure, shortened: as §2
M14 = test: Growth inhibition of human M14 cells assessed as growth percentage at 10 uM incubated for 48 hrs by sulforhodamine B assay relative to control; conditions: M14, 48 h, read-out: Activity; procedure, shortened: as §2
MDA-MB-435 = test: Growth inhibition of human MDA-MB-435 cells assessed as growth percentage at 10 uM incubated for 48 hrs by sulforhodamine B assay relative to control; conditions: MDA-MB-435, 48 h, read-out: Activity; procedure, shortened: as §2
IGROV-1 = test: Growth inhibition of human IGROV1 cells assessed as growth percentage at 10 uM incubated for 48 hrs by sulforhodamine B assay relative to control; conditions: IGROV-1, 48 h, read-out: Activity; procedure, shortened: as §2
OVCAR-5 = test: Growth inhibition of human OVCAR5 cells assessed as growth percentage at 10 uM incubated for 48 hrs by sulforhodamine B assay relative to control; conditions: OVCAR-5, 48 h, read-out: Activity; procedure, shortened: as §3
NCI/ADR-RES = test: Growth inhibition of human NCI/ADR-RES cells assessed as growth percentage at 10 uM incubated for 48 hrs by sulforhodamine B assay relative to control; conditions: read-out: Activity; procedure, shortened: as §2
786-0 = test: Growth inhibition of human 786-0 cells assessed as growth percentage at 10 uM incubated for 48 hrs by sulforhodamine B assay relative to control; conditions: 786-0, 48 h, read-out: Activity; procedure, shortened: as §1
CAKI-1 = test: Growth inhibition of human Caki1 cells assessed as growth percentage at 10 uM incubated for 48 hrs by sulforhodamine B assay relative to control; conditions: CAKI-1, 48 h, read-out: Activity; procedure, shortened: as §1
RXF 393 = test: Growth inhibition of human RXF393 cells assessed as growth percentage at 10 uM incubated for 48 hrs by sulforhodamine B assay relative to control; conditions: RXF 393, 48 h, read-out: Activity; procedure, shortened: as §3
TK-10 = test: Growth inhibition of human TK10 cells assessed as growth percentage at 10 uM incubated for 48 hrs by sulforhodamine B assay relative to control; conditions: TK-10, 48 h, read-out: Activity; procedure, shortened: as §3
UO-31 = test: Growth inhibition of human UO31 cells assessed as growth percentage at 10 uM incubated for 48 hrs by sulforhodamine B assay relative to control; conditions: UO-31, 48 h, read-out: Activity; procedure, shortened: as §3
MCF7 = test: Growth inhibition of human MCF7 cells assessed as growth percentage at 10 uM incubated for 48 hrs by sulforhodamine B assay relative to control; conditions: MCF7, 48 h, read-out: Activity; procedure, shortened: as §2
T47D = test: Growth inhibition of human T47D cells assessed as growth percentage at 10 uM incubated for 48 hrs by sulforhodamine B assay relative to control; conditions: read-out: Activity; procedure, shortened: as §3
MDA-MB-468 = test: Growth inhibition of human MDA-MB-468 cells assessed as growth percentage at 10 uM incubated for 48 hrs by sulforhodamine B assay relative to control; conditions: MDA-MB-468, 48 h, read-out: Activity; procedure, shortened: as §2

Compound	growth at 10 µM (A549) [%]	growth at 10 µM (EKVX) [%]	growth at 10 µM (K562) [%]	growth at 10 µM (HOP-92) [%]	growth at 10 µM (NCI-H226) [%]	growth at 10 µM (NCI-H23) [%]	growth at 10 µM (HCC 2998) [%]	growth at 10 µM (HCT-15) [%]	growth at 10 µM (KM12) [%]	growth at 10 µM (SF-268) [%]	growth at 10 µM (SF-539) [%]	growth at 10 µM (SNB-75) [%]	growth at 10 µM (Malme-3M) [%]	growth at 10 µM (M14) [%]	growth at 10 µM (MDA-MB-435) [%]	growth at 10 µM (IGROV-1) [%]	growth at 10 µM (OVCAR-5) [%]	growth at 10 µM (NCI/ADR-RES) [%]	growth at 10 µM (786-0) [%]	growth at 10 µM (CAKI-1) [%]	further results
CC(=O)C1=C(C)NC(=S)NC1c1ccc2c(c1)OCO2 (racemic)	105	106	98.6	92.5	102	107	108	108	109	100	98.7	90.1	108	107	103	104	101	112	103	91.9	growth at 10 µM (RXF 393): 102%; growth at 10 µM (TK-10): 97.6%; growth at 10 µM (UO-31): 81%; growth at 10 µM (MCF7): 103%; growth at 10 µM (T47D): 96.2%; growth at 10 µM (MDA-MB-468): 113%
CC(=O)N1C(=S)NC(C)=C(C(=O)OCC(C)C)C1c1ccc2c(c1)OCO2 (racemic)	95.9	99.8	78.2	80.6	94.6	97.1	110	93.3	93.8	100	101	92.2	108	96.4	95.5	112	99.4	97	95.1	96.2	growth at 10 µM (RXF 393): 106%; growth at 10 µM (TK-10): 95.4%; growth at 10 µM (UO-31): 91.8%; growth at 10 µM (MCF7): 104%; growth at 10 µM (T47D): 66.7%; growth at 10 µM (MDA-MB-468): 94.9%
CC1=C(C(=O)c2ccccc2)C(c2ccc3c(c2)OCO3)NC(=O)N1 (racemic)	101	95.1	92.7	92.4	97.4	107	111	99.8	99.9	100	99.7	91.4	91.7	99.8	90.1	90.6	106	103	99.5	91.1	growth at 10 µM (RXF 393): 109%; growth at 10 µM (TK-10): 99%; growth at 10 µM (UO-31): 80.6%; growth at 10 µM (MCF7): 97.5%; growth at 10 µM (T47D): 91.2%; growth at 10 µM (MDA-MB-468): 109%
COCCOC(=O)C1=C(C)NC(=O)NC1c1ccc2c(c1)OCO2 (racemic)	101	99.1	97.4	112	98	92	101	101	102	98	101	89.6	99.8	104	101	103	101	104	102	90.4	growth at 10 µM (RXF 393): 94.6%; growth at 10 µM (TK-10): 100%; growth at 10 µM (UO-31): 87.3%; growth at 10 µM (MCF7): 96.8%; growth at 10 µM (T47D): 98.4%; growth at 10 µM (MDA-MB-468): 106%
CC(=O)N1C(=S)NC(C)=C(C(=O)OCc2ccccc2)C1c1ccc2c(c1)OCO2 (racemic)	95.6	96.8	55.4	73.3	96.3	94	110	83.8	71.1	73.8	84.2	80.4	91.6	54	60.1	98	107	95.3	96.8	92.4	growth at 10 µM (RXF 393): 101%; growth at 10 µM (TK-10): 100%; growth at 10 µM (UO-31): 85.4%; growth at 10 µM (MCF7): 92.1%; growth at 10 µM (T47D): 58.1%; growth at 10 µM (MDA-MB-468): 78.9%
